APP transl inh – inhibitors of APP translation via 5'UTR reporter, primary screen, APP 5'UTR luciferase, SH-SY5Y cells. SH-SY5Y APP 5'UTR-luciferase reporter, luminescence. inhibition, % at 2 µM. 0.82% of 190,000 active;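 active = inhibition above a set limit, derived from the sample mean plus 3 SD, cut at about 45% in these data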
BaF3 parental – parental Ba/F3 cell viability inhibition, counter-screen for JAK2V617F inhibitor project, murine pro-B, CellTiter-Glo luminescence; inhibition, % at 5.6 µM; AID 1486, 2009; CellTiter-Glo ATP luminescence; 1.1% of 220,000 active;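 active = inhibition above a per-campaign cutoff, the mean inhibition of all tested compounds plus 3 SD, cut at about 27% in these data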;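 note: 0% = DMSO wells and 100% = JAK Inhibitor I control wells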
IEC-6 cytotox – cytotoxicity in IEC-6 intestinal epithelial cells, primary screen, cytotoxicity control for KLF5 inhibitor project, cell-based, luminescence; inhibition, % at 5 µM; AID 1825, 2009; 0.78% of 290,000 active; IEC-6 cytotoxicity, luminescence viability;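 note: 0% = plate median of test compound wells and 100% = cytotoxic reference compound wells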
b-catenin transl – modulators of beta-catenin nuclear translocation, primary screen, imaging, HeLa cells, immunofluorescence, high-content. nuclear translocation activity, % at 5 µM. 0.3% of 190,000 active;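 active = nuclear translocation activity above 50% at 5 µM, with a well cell count of 50 or more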;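 note: per-cell ratio of nuclear to cytoplasmic median beta-catenin stain intensity; plate controls were DMSO negative control for no effect and GSK-3 inhibitor IX positive control for full effect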
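test system = HeLa cells, endogenous beta-catenin | dosing = single 5 µM dose plus 0.02–20 µM confirmation series | times = compound treatment 24 h, 37°C, 5% CO2 | technique = beta-catenin immunofluorescence imaging with DAPI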
Ba/F3 V617F tox – reduced viability of JAK2V617F-dependent Ba/F3 cells, primary screen, JAK2V617F inhibitor project, cell-based, Ba/F3 EpoR-JAK2V617F, luminescence | ATP luminescence | inhibition, % at 5.6 µM | 1.1% of 220,000 active | AID 1446, 2008;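 active = inhibition above the campaign mean plus 3 SD over all tested compounds, cut at about 24% in these data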;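 note: cytokine-independent growth of Ba/F3 cells driven by EpoR plus mutant JAK2; 0% = DMSO-treated cells and 100% = JAK inhibitor I control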
MT stabilize HCS – microtubule stabilizers in HeLa cells, primary screen, imaging, high-content imaging; 0.83% of 200,000 active; % tubulin-high responders, % at 10 µM; HeLa tubulin immunostaining HCS, 24 h; share of cells brighter than vehicle mean+2SD;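 active = plate Z-score above 3 for both tubulin-high and condensed-nucleus cell shares, with cell loss under 80%, at 10 µM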;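 note: anti alpha tubulin signal scored within the nucleus-defined area of each cell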
IEC-6 tox confirm – cytotoxic compounds in IEC-6 epithelial cells, confirmation, cytotoxicity control, cell-based, luminescence. 63% of 1,900 active. shares compounds with IEC-6 cytotox. inhibition, % at 5 µM. IEC-6 rat intestinal epithelial viability;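 note: 0% = vehicle and 100% = reference cytotoxic drug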
* marks the source's active call; other numbers are inactive results; . = no result given. A selection: hits, their analogues and other compounds. The true share with any hit is near 2.2%. Cut-off read from the data, not from the text of the source, unless noted: active = inhibition above about 22%; inactive = the rest.

SMILES	APP transl inh	BaF3 parental	IEC-6 cytotox	b-catenin transl	Ba/F3 V617F tox	MT stabilize HCS	IEC-6 tox confirm
N#Cc1ccc(COC(=O)CC(NC(N)=O)c2ccc(Cl)cc2)cc1 (centres undefined)	.	.	-3	.	.	.	.
COc1cc(OC)cc(-c2oc3cccnc3c2C#CCCO)c1	.	.	25*	.	.	.	17
CC(=O)O[C@H]1C(=O)[C@@]2(C)C([C@H](OC(=O)c3ccccc3)[C@]3(O)C[C@H](OC(=O)[C@H](O)[C@@H](NC(=O)c4ccccc4)c4ccccc4)C(C)=C1C3(C)C)[C@]1(OC(C)=O)CO[C@@H]1C[C@H]2O (some centres undefined)	.	.	84*	.	.	.	77*
O=C(COC(=O)c1ccc(S(=O)(=O)N2CCCC2)cc1)Nc1cccnc1Cl	11	8	3	-4	0	3	.
C/C(=N\NC(=O)Cc1ccc(Cl)cc1)c1ccccc1O	.	.	28*	.	.	.	29*
COc1cc(NS(=O)(=O)c2ccc(OC)c(C)c2C)c(OC)cc1Cl	65*	51*	35*	81*	57*	39*	52*
CC1CCN(Cc2c(C(=O)N/N=C/c3cc(Cl)ccc3O)nnn2-c2nonc2N)CC1	.	.	50*	.	.	.	49*
Cc1csc2sc(-c3ccnc(SCC(=O)NCc4ccccc4)n3)c(C)c12	.	60*	74*	1	81*	.	65*
Cn1c(SCc2ccccc2C#N)nc2ccccc2c1=O	.	.	1	.	.	.	.
CCOC(=O)/C(=C/C=C1\Sc2cc(C)c(C)cc2N1CC)C(C)=O	-26	9	-2	0	7	2	.
Cc1ccc2c(c1)sc(-c1ccc(N(C)C)cc1)[n+]2C	.	.	44*	.	.	.	30*
CCOc1ccc2c(c1)C(C)=CC(C)(C)N2S(=O)(=O)c1ccc(F)cc1	.	.	12	.	.	.	.
COc1ccccc1OC(=O)Cc1cccc2ccccc12	.	.	4	.	.	.	.
O=c1[nH]c(-c2ccccn2)nc(C(F)(F)F)c1Br	6	28*	68*	-2	9	5	24*
COCCNC(=O)c1cccc(OC2CCN(Cc3ccc(OC(F)F)cc3)CC2)c1	.	.	4	.	.	.	.
Cc1c(C(=O)N2CCOCC2)[nH]c2c1C(=O)CC(c1ccccc1Cl)C2 (centres undefined)	85*	84*	60*	.	85*	41*	48*
CN1CC(=O)N2C(c3cccc([N+](=O)[O-])c3)c3[nH]c4ccccc4c3C[C@H]2C1=O (some centres undefined)	.	.	34*	.	.	.	14
CCS(=O)(=O)Nc1cccc(C2=NN(C(=O)c3ccco3)C(c3ccco3)C2)c1 (centres undefined)	.	.	47*	.	.	.	22*
O=C(Nc1ccc2c(c1)OCO2)C(=O)c1c[nH]c2ccccc12	.	.	17	.	.	.	.
CCOc1ccc(NC(=O)CCCc2cc(-c3ccc(OCC)cc3)on2)cc1	16	4	-4	-2	-3	2	.
COc1ccc(Cn2c(O)c(C=Nc3ccccc3C(=O)O)c3ccccc3c2=O)cc1	.	-2	2	0	4	.	.
Cc1cc(C)c(NS(=O)(=O)c2cccc3cccnc23)c(C)c1	12	-2	-1	-1	-1	2	.
Cc1ccc(-c2nc(C(Cl)Cl)c3ccccc3n2)cc1	.	4	87*	4	8	.	99*
Cc1onc(-c2ccccc2)c1C(=O)N/N=C/c1cc(Br)c(Br)o1	9	4	-1	.	2	4	.
Clc1cccc(Cl)c1/C=N/Nc1c(Cl)cncc1Cl	.	61*	58*	40	79*	.	54*
SMILES	APP transl inh	BaF3 parental	IEC-6 cytotox	b-catenin transl	Ba/F3 V617F tox	MT stabilize HCS	IEC-6 tox confirm
C=CCN1C(=O)N/C(=C/c2ccc(N3CCOCC3)o2)C1=O	88*	78*	32*	-2	95*	2	0
Cc1cc(OCC(O)CNC(C)c2ccccc2)ccc1C(C)C (centres undefined)	.	.	1	.	.	.	.
Cc1ccc2oc(/N=C(\N)NC(=O)C3CC3)nc2c1	.	29*	32*	3	38*	.	31*
COC(=O)c1ccccc1NC(=O)CCC(=O)N1CC(C)Oc2ccc(C)cc21 (centres undefined)	.	.	-6	.	.	.	.
CC(C)(C)c1ccc(C(=O)Nc2ccc(C(=O)NCc3cccnc3)cc2)cc1	.	.	98*	.	.	.	91*
CCCCCCCCCCCCCCCCn1cc[n+](C)c1	29	69*	35*	18	98*	72*	32*
Cc1ccc(NC(=O)Cn2ccnc2)cc1C	.	.	6	.	.	.	.
COc1cccc(N2CC(O)=C(c3nc4ccccc4s3)C2=N)c1	88*	81*	79*	4	76*	.	57*
c1ccn2cc(-c3ccc4c(c3)OCCO4)nc2c1	-117	14	11	0	13	3	.
COc1ccc(CN2CCCC(N3CCN(c4ccc(OC)cc4)CC3)C2)cc1 (centres undefined)	.	.	9	.	.	.	.
O=c1c(Br)c(Br)cnn1-c1ccccc1	96*	50*	102*	-1	101*	7	46*
O=C(CCN1C(=O)[C@@H]2Cc3ccccc3CN2C1=O)NCc1ccccc1Cl	.	.	-3	.	.	.	.
Cc1ccc(C(=O)O)cc1NC(=O)c1ccc2c(c1)C(=O)N(c1ccc([N+](=O)[O-])cc1)C2=O	.	.	-2	.	.	.	.
Cc1cnc(NC(=O)c2nn(C)cc2[N+](=O)[O-])s1	34	-1	12	0	20	4	.
CCOC(=O)c1ccccc1NC(=O)CN(c1ccccc1OCC)S(C)(=O)=O	16	2	-6	1	0	6	.
NNC(=O)c1cc2sccc2s1	.	78*	63*	-3	80*	.	6
CC1(C)Cc2c(sc3ncnc(NNC(=S)NCc4ccccc4)c23)CO1	56*	80*	76*	0	73*	29*	16
COc1ccc(COc2cc(-c3cccc(OC)c3)nc3ccc(NC(=O)c4ccccc4)cc23)cc1	-1	6	5	.	0	6	.
CC1=Nc2cc(C(=O)N3CCCC3)ccc2Sc2ccc(C)cc21	.	.	0	.	.	.	.
CCCC(=O)N1CCN(c2ccc(NC(=O)c3ccc([N+](=O)[O-])o3)cc2)CC1	70*	45*	90*	2	90*	11	45*
CC(=O)c1cccc(NC(=S)Nc2cccc3ccccc23)c1	.	.	28*	.	.	.	-1
N=c1ccn2c(n1)OC1C(O)C(CO)OC12 (centres undefined)	.	80*	92*	-1	75*	.	72*
CC(C)(C)NC(=O)/C(=C/c1ccco1)c1ccccc1	-13	5	2	0	1	2	.
Cc1ccsc1C1C=C(c2cccc(Br)c2)Nc2ncnn21 (centres undefined)	18	4	10	7	5	3	.

Screening data from PubChem BioAssay.
